# CAL PDZ FP-1 – human CAL PDZ-peptide interaction inhibition. AID 504414. inhibition, % at 20 µM. purified CAL PDZ, TMR-peptide fluorescence polarization, 1 h. actives 0.02% (n = 330,000). Q9HD26;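 active means highest replicate inhibition of at least 40%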;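 further: plate controls were DMSO neutral control wells for no effect and unlabeled competitor peptide control wells for full effect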
#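 Read-out basis: mP drop reported as inhibition | Assay system: Tagged CAL PDZ protein CerCALP, purified | Benchmarks: Unlabelled peptide for full inhibition, DMSO wells as neutral | Schedule: 1 h incubation at room temperature before polarization reading | Buffer or medium: Sodium phosphate/NaCl buffer pH 7.4 with TCEP, IgG, Thesit | Doses: Single point, 20 µM | Measured by: Fluorescence polarization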
# CAL PDZ FP-2 – blocks peptide binding to the human CAL PDZ domain | inhibition, % at 24.9 µM | actives 0.92% (n = 300,000) | purified CAL PDZ, TMR-peptide fluorescence polarization, 1 h;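 active means mean inhibition of at least 30% with at least half of replicates also reaching 30%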;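 further: 0% = DMSO neutral control and 100% = excess unlabeled competitor peptide PRC23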
# ARNT-TACC3 inh – disruptors of human ARNT/TACC3 interaction; Q9Y6A5; AlphaScreen His-ARNT PAS-B/GST-TACC3 binding, luminescence; TACC3 fragment carries E629A point mutation; inhibition, % at 9.99 µM; actives 0.66% (n = 390,000);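 active means mean inhibition of replicates at least 50% and at least half of replicates each reaching 50%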;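 further: 0% = complete ARNT plus TACC3 wells and 100% = ARNT alone without TACC3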
# GRK2 aptamer HTS – inhibitors of human GRK2 displacing RNA aptamer; bead flow cytometry, FAM-aptamer displacement from GRK2; inhibition of aptamer binding, % at 10 µM; actives 0.59% (n = 330,000); AID 488847;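 active means inhibition of aptamer binding above 40%, roughly 3 SD of noise, on plates passing a quality check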;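 further: median bead fluorescence of bound FAM aptamer so fluorescent compounds give negative values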
# Target sequence (P25098 whole entry, looked up): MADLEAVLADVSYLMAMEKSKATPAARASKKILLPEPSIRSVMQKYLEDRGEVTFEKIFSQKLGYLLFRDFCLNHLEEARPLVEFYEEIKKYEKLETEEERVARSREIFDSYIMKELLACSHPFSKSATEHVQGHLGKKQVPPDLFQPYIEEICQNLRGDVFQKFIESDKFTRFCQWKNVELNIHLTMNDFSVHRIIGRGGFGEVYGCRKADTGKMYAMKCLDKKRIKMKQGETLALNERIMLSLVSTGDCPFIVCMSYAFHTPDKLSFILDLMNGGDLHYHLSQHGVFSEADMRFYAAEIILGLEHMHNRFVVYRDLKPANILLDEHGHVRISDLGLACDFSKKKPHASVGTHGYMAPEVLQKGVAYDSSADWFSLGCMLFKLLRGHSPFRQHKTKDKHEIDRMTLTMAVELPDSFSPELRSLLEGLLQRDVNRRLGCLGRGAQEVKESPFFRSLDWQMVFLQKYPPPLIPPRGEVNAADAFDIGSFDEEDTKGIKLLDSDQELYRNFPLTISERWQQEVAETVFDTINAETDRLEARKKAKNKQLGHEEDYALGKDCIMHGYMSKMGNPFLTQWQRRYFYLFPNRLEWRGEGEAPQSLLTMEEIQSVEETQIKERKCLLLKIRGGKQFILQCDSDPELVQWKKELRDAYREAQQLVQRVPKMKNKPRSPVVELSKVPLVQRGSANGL
# Tn6 DDE FP – inhibitors of Tn6 peptide binding to human fibrin DD(E); P02675; Fibrin DD(E) TRITC-Tn6 fluorescence polarization displacement; inhibition, % at 8.3 µM; actives 0.21% (n = 370,000);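 active means inhibition above a per-campaign cutoff: mean of compounds within control limits plus 3 SD, cut at about 15% in these data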;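 further: 0% = median of all compound wells on the plate and 100% = blocking peptide control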
# DDE Tn7 FP inh – DD(E)-Tn7 binding inhibition, primary FP screen; P02675; FP displacement of FITC-Tn7 peptide from fibrin DD(E); 0% = median of compound wells per plate; inhibition, % at 8.3 µM; actives 0.13% (n = 370,000);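 active means inhibition above the mean of compounds falling within the control limits plus 3 SD of them, cut at about 14% in these data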;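 further: 0% = plate median of compound wells and 100% = 10 µM Aha-Tn7 peptide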
#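 assay system = human clot-derived fibrin DD(E) complex | quantity = Fibrin-DD(E) at 2 µM final | timing = 10 min preincubation, 3 h with tracer, room temperature | signal = fluorescence polarization | measure = percent inhibition | benchmarks = high control wells with 10 µM unlabelled Aha-Tn7 peptide (full inhibition) | replicates = singlicate testing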
# GRK2 CP1 – human GRK2 inhibition confirmation, cherry pick 1; aptamer displacement, % at 10 µM; AID 504451; bead-bound GRK2, FAM-aptamer displacement, flow cytometry; shares compounds with GRK2 aptamer HTS; actives 4% (n = 2,000);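 active means aptamer displacement above 40%, near three times the noise of non-fluorescent compounds, on plates passing quality checks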;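 further: negative values mostly reflect intrinsic compound fluorescence rather than true enhancement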
# FAM quench CP1 – quenches fluorescent RNA aptamer, GRK2 hit artifact | shares compounds with GRK2 aptamer HTS | Carboxyfluorescein RNA aptamer on beads, flow cytometry quenching; hits give low values | fluorescence response (% of DMSO), % at 10 µM | 2,000 tested, under 10 active | AID 504580;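 active means compounds that quench the bead-bound fluorescent RNA probe, cutting fluorescence to under half of the solvent control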;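 further: counterscreen run without GRK2 so only probe quenching by compound is measured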
# GRK2 CP2 – confirmation of human GRK2 inhibitors binding RNA aptamer site. shares compounds with GRK2 aptamer HTS. 360 tested, under 10 active. inhibition of aptamer binding, % at 10 µM. bead-bound GRK2, FAM-aptamer displacement, flow cytometry;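 active means inhibition of aptamer binding above 40%, about triple the noise seen with nonglowing compounds, on plates passing quality control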;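 further: negative values mostly come from compounds that fluoresce themselves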
# Aptamer quench3 – aptamer fluorescence quenching in GRK2 counter-screen dose response. shares compounds with GRK2 aptamer HTS. Streptavidin beads, FAM-RNA aptamer fluorescence quenching, flow cytometry. change in fluorescence (kMESF span), kMESF (concentration not given with the values). 25 tested, under 10 active;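 active means compounds quenching the bead-bound labeled aptamer, with fluorescence dropping by more than 37 kMESF over the dose range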
# FAM quench SP – counter-screen for GRK2 binding hits: quenchers of fluorescent RNA aptamer. shares compounds with GRK2 aptamer HTS. carboxyfluorescein RNA aptamer beads, flow cytometry quenching; hits give low values. fluorescence response vs DMSO, % at 10 µM. 360 tested, under 10 active. AID 588494;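 active means response vs DMSO under 50%, meaning signal dropped by over half, treated as fluorescence quencher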;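 further: labelled aptamer on streptavidin beads without GRK2 as a quench counter-screen; 100% = bead fluorescence of DMSO wells and lower means quenching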
# Numbers without * were called inactive; x = not tested or not shown. Rows were chosen to be rich in hits. Some 1.8% of all compounds tested hit in one or more screens of this group.
SMILES,CAL PDZ FP-1,CAL PDZ FP-2,ARNT-TACC3 inh,GRK2 aptamer HTS,Tn6 DDE FP,DDE Tn7 FP inh,GRK2 CP1,FAM quench CP1,others
Cc1cccc(N(CC(N)=O)S(C)(=O)=O)c1C,0.1,x,-1.6,23.0,-2.6,-1.5,1.9,97.1,
Cc1cccc(C)c1N1C(=O)[C@@H]2C(c3ccccc3Cl)=NO[C@@H]2C1=O,-0.7,-6.0,0.6,0.0,2.8,-2.9,x,x,GRK2 CP2=2.5;FAM quench SP=100.0
O=S(=O)(c1ccccc1F)N1CCCCN2[C@H](CO)[C@H](c3ccc(-c4ccccc4)cc3)[C@@H]2C1,x,x,-0.4,x,x,x,x,x,
Cc1nn(C)c(C)c1S(=O)(=O)N1CCCC(C(=O)N2CCN(c3ccccc3)CC2)C1 (stereo not drawn),-2.0,x,x,82.0*,-0.1,-0.8,-0.9,98.9,
COc1ccc(-c2csc3nc(-c4ccc(C)cc4)oc(=O)c23)cc1OC,-2.3,-1.1,-4.0,79.0*,3.0,-2.5,x,x,GRK2 CP2=65.3*;Aptamer quench3=3.3;FAM quench SP=101.0
NC(=O)NC(CC(=O)NCCc1ccccn1)c1ccccc1Cl (stereo not drawn),-4.1,-0.2,-1.8,1.0,9.0,3.5,x,x,
Cc1ccc2c(c1)n([O-])c1c([n+]2=O)CCCC1,x,-1.4,-0.2,52.0*,7.3,-0.3,-5.0,103.0,
O=C(NCc1ccc(-c2csnn2)cc1)C1CC1,0.9,x,-1.2,0.0,3.6,-1.1,x,x,
COC(=O)c1sc(N)c(C(=O)OC)c1COC(=O)c1c(C)noc1C,-1.3,x,1.3,0.0,9.4,1.6,x,x,
COc1ccc(S(=O)(=O)Nc2ccc3c(c2)n(C)c(=O)n3C)cc1,-2.1,-1.6,-4.3,19.0,-1.0,0.8,1.4,67.5,
Cc1cc(C)n(-c2ccc([N+](=O)[O-])cc2-c2nn[nH]n2)n1,-3.6,1.7,-5.5,3.0,-3.1,-2.2,x,x,
CCc1ccc(N(CC)C(=O)c2cn(C)c(=O)c3ccccc23)cc1,1.4,-3.6,-5.9,29.0,2.3,1.8,0.5,101.7,
Cc1noc(C)c1NC(=O)N(C)C[C@@H]1Oc2ccc(NC(=O)NC3CCCCC3)cc2C(=O)N([C@H](C)CO)C[C@@H]1C,x,x,-2.2,x,x,x,x,x,
CC(C)C(=O)NNC(=O)CSc1ncnc2c1cnn2-c1ccccc1Cl,1.1,7.4,-11.8,0.0,-0.3,0.2,x,x,
Cc1ccc(-c2nc(-c3ccncc3)no2)cc1C,0.7,0.3,-7.1,0.0,1.2,-3.6,x,x,
Cc1ccc(Nc2c(-c3ccccn3)nc3ccc(C)cn23)cc1,0.7,-2.1,28.0,3.0,-1.3,-1.2,x,x,
O=C(CCC(=O)N1CCCC1)Nc1ccc(Cl)c(Cl)c1,-2.5,-0.4,x,0.0,1.2,-1.9,x,x,
CCn1c(CSc2nnc(-c3ccc4c(c3)OCO4)o2)nc2cc(S(=O)(=O)N(C)C)ccc21,-1.8,-4.8,-1.2,43.0*,-3.3,-0.4,-2.1,105.3,
CCCCn1c(NS(=O)(=O)c2ccc(C)cc2)c(S(=O)(=O)c2ccccc2)c2nc3ccccc3nc21,-1.1,-0.8,19.8,0.0,10.3,6.8,-5.1,97.4,
COc1cc(/C=C/C(=O)Nc2ccc3nc4n(c(=O)c3c2)CCCC4)cc(OC)c1OC,-23.1,-1.4,22.2,92.0*,-9.5,2.2,1.5,99.3,
